Our source for the selectivity ratio, EC50 and CC50 values is ChEMBL document CHEMBL4715720, “Synthetic strategy and antiviral evaluation of diamide containing heterocycles targeting dengue and yellow fever virus” (Eur J Med Chem, 2016).

Each structure is given as a SMILES string. Where only a bound is given, the exact number is not on record here.

A short description of data set [1]: Selectivity index, ratio of CC50 for African green monkey Vero-B cells infected with Dengue virus serotype 2 assessed as inhibition of cell growth to EC50 for Dengue Virus serotype 2 infected in Vero-B cells assessed as inhibition of virus-induced cytopathogenic effect incubated for 7 days by methylene blue staining based visual analysis. Format: toxicity. The settings on record: read-out: Ratio CC50/EC50. In general terms: Cytopathic effects are the visible damage that an infection or toxin causes in cultured cells.

Data set [2] is described as follows: Selectivity index, ratio of CC50 for African green monkey Vero-B cells infected with Yellow fever virus assessed as inhibition of cell growth to EC50 for Yellow fever virus infected in Vero-B cells assessed as inhibition of virus-induced cytopathogenic effect incubated for 7 days by methylene blue staining based visual analysis. The conditions noted are these: read-out: Ratio CC50/EC50. Format: toxicity.

The test system of data set [3] is dengue virus type 2. Kind of data set: Antiviral activity against Dengue virus serotype 2 infected in Vero-B cells assessed as inhibition of virus-induced cytopathogenic effect after 7 days by methylene blue staining based visual analysis. The format is functional, organism-based. The settings on record: 168 h. The method in brief:
(§1)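 Dengue virus serotype 2 was tested in green monkey kidney Vero-B cells from the ECACC line. EC50 is the concentration that inhibits virus-induced CPE by 50%. CC50 is the concentration that inhibits cell growth by 50%. Values were first obtained in μg/mL and then recalculated to μM.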

A short description of data set [4]: Cytotoxicity against African green monkey Vero-B cells infected with Dengue virus serotype 2 assessed as inhibition of cell growth after 7 days by methylene blue staining based visual analysis. The settings on record: chlorocebus aethiops, time 7 day. The method in brief:
as §1

Data set [5] concerns Yellow fever virus. Kind of data set: Antiviral activity against Yellow fever virus infected in Vero-B cells assessed as inhibition of virus-induced cytopathogenic effect after 7 days by methylene blue staining based visual analysis. Format: functional, organism-based. The settings on record: 168 h. An outline of the steps:
(§2)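 Yellow fever virus was tested in Vero-B cells of the ATCC CCL-81 line. EC50 is the concentration giving 50% inhibition of virus-induced CPE. CC50 is the concentration giving 50% inhibition of cell growth. The original μg/mL data were converted to μM.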

The nature of data set [6]: Cytotoxicity against African green monkey Vero-B cells infected with Yellow fever virus assessed as inhibition of cell growth after 7 days by methylene blue staining based visual analysis. The conditions noted are these: chlorocebus aethiops, time 7 day. An outline of the steps: as §2

As for `Cc1ccc(NC(=O)c2nccnc2C(=O)Nc2ccc(C)cc2-c2cccs2)cc1`, in data set [1], the selectivity ratio at 168 h was over 235.
Take `Cc1ccc(NC(=O)c2nccnc2C(=O)Nc2ccc(F)cc2)c(-c2cccs2)c1`: the selectivity ratio at 168 h in data set [2] is 5.
The term EC50 denotes the concentration giving half of the maximal effect. For orientation: CC50 means the concentration that lowers cell viability or growth by half. For `O=C(NCc1ccccc1-c1ccsc1)c1ccccc1C(=O)Nc1ccc(F)cc1`, the figures for the EC50 in data set [3] and in data set [5] were 3 µM and 1.4 µM, respectively. The CC50 at 168 h turned out to be 50 µM in data set [4] and 75 µM in data set [6]. The selectivity ratio at 168 h in data set [1] was found to be 17; in data set [2], 53.
With `Cc1ccc(NC(=O)c2nccnc2C(=O)Nc2ccccc2-c2cc(C)n[nH]2)cc1`, the selectivity ratio at 168 h in data set [2] is over 34.
As to `Cc1ccc(NC(=O)c2nccnc2C(=O)Nc2ccc(C)cc2-c2ccsc2)cc1`, the selectivity ratio at 168 h in data set [1] is over 29.
In the case of `Cc1ccc(NC(=O)c2nccnc2C(=O)Nc2ccc(C)cc2-c2cc(C)n[nH]2)cc1`, the selectivity ratio at 168 h in data set [1] was over 235.
On the same count and under the same terms, for `Cc1ccc(NC(=O)c2ccccc2C(=O)Nc2ccc(C)cc2-c2ccsc2)cc1` the value was 41; for `Cc1ccc(NC(=O)c2ccccc2C(=O)Nc2ccc(F)cc2)c(-c2cc(C)n[nH]2)c1`, over 235.
